Measured values: ChEMBL document CHEMBL2062504, “Diterpenoid alkaloids from the lateral root of Aconitum carmichaelii” (J Nat Prod, 2012)
Activity calls are given as the source filed them. The calls are words filed in the database; no cut-off is given here.

Experiments:
[1] = system: Peritoneal macrophage cell; experiment: Antiinflammatory activity in mouse peritoneal macrophages assessed as inhibition of nitric oxide production at 10 uM; type: functional, cell-based
Bel-7402 = experiment: Cytotoxicity against human Bel7402 cells at 10 uM after 96 hrs by MTT assay; type: functional, cell-based
HCT-8 = experiment: Cytotoxicity against human HCT8 cells at 10 uM after 96 hrs by MTT assay; type: functional, cell-based
BGC-823 = experiment: Cytotoxicity against human BGC823 cells at 10 uM after 96 hrs by MTT assay; type: functional, cell-based
KETR3 = experiment: Cytotoxicity against human Ketr3 cells at 10 uM after 96 hrs by MTT assay; type: functional, cell-based
A549 = experiment: Cytotoxicity against human A549 cells at 10 uM after 96 hrs by MTT assay; type: functional, cell-based
Liver microsomes = experiment: Antioxidant activity in rat liver microsome assessed as inhibition of FeSO4-induced lipid peroxidation at 10 uM incubated for 15 mins prior to FeSO4-challenge measured after 15 mins by modified thiobarbituric acid method; type: functional
PC-12 = experiment: Neuroprotective activity against serum starvation-induced cell death in rat PC12 cells assessed as cell viability at 10 uM incubated for 24 hrs prior to serum starvation measured after 24 hrs by MTT assay (reference value: 55.1+/-4.2%); type: functional; conditions: read-out: Activity
WB-F344 = experiment: Hepatoprotective activity against DL-galactosamine-induced cell death in rat WB-F344 cells at 10 uM incubated for 1 hr prior to DL-galactosamine-challenge measured after 24 hrs by MTT assay; type: functional, cell-based
MCF7 = experiment: Cytotoxicity against human MCF7 cells at 10 uM after 96 hrs by MTT assay; type: functional, cell-based
Mus musculus [2] = experiment: Toxicity in mouse acetic acid writhe model assessed as mortality at 5 mg/kg, ip; type: organism-based; design: dose 5 mg/kg, route intraperitoneal; conditions: in vivo
Method in brief: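 Mice given 5 mg/kg ip in the acetic acid-induced writhing test; deaths recorded, alongside percent reduction of writhes versus blank control.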

Mus musculus [3] = experiment: Analgesic activity in mouse assessed as reduction in acetic acid-induced writhing at 0.5 mg/kg, ip relative to vehicle-treated control; type: functional; design: scale not given: the % may be the effect or the level left; conditions: route intraperitoneal
Method in brief: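 Acetic acid-induced writhing test in mice. Compound given intraperitoneally at 0.5 mg/kg. Analgesia expressed as percent reduction in number of writhes versus blank control.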

[4] = Toxicity in ip dosed mouse acetic acid wrtihe model; type: organism-based; conditions: in vivo
Method in brief: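 Acute toxicity in mice dosed intraperitoneally, reported as LD50 in mg/kg.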

Mus musculus [5] = experiment: Analgesic activity in mouse assessed as reduction in acetic acid-induced writhing at 5 mg/kg, ip relative to vehicle-treated control; type: functional; design: scale not given: the % may be the effect or the level left; conditions: route intraperitoneal
Method in brief: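 Mice dosed ip at 5 mg/kg, then given acetic acid to provoke writhing. Writhes were counted, and the value is the percent reduction in writhes compared with a blank control group, reported as mean ± deviation.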

| Structure (SMILES) | inhibition [1] | Activity (Bel-7402) | Activity (HCT-8) | Activity (BGC-823) | Activity (KETR3) | Activity (A549) | inhibition (Liver microsomes) | viability at 10 µM (PC-12) | Activity (WB-F344) | Activity (MCF7) | Activity (Mus musculus [2]) | Activity (Mus musculus [3]) | LD50 [4] | Activity (Mus musculus [5]) |
| --- | --- | --- | --- | --- | --- | --- | --- | --- | --- | --- | --- | --- | --- | --- |
| CCN1C[C@]2(COC)CC[C@H](OC)[C@]34C1[C@H]([C@H](O)[C@H]23)[C@]1(OC)[C@H]2[C@@H](OC(=O)c3ccccc3)[C@H](C[C@H]24)[C@@H](OC)[C@@H]1O | inactive | inactive | inactive | inactive | inactive | inactive | inactive | 75.8% | inactive | inactive |  |  |  |  |
| COC[C@@]12CC[C@H](OC)[C@]34C(C([C@H](OC)[C@H]13)[C@]1(OC(C)=O)[C@H]3[C@@H](OC(=O)c5ccccc5)[C@](O)(C[C@H]34)[C@@H](OC)[C@@H]1O)N(C)C2 [HYPACONITINE] | inactive | inactive | inactive | inactive | inactive | inactive | inactive |  | inactive | inactive | Toxic | 36% | 2.65 mg/kg |  |
| COC[C@@]12CC[C@H](OC)[C@]34C([C@H]([C@H](OC)[C@H]13)[C@]1(OC(C)=O)[C@H]3[C@@H](OC(=O)c5ccccc5)[C@](O)(C[C@H]34)[C@H](OC)[C@@H]1O)N(C)C2 | inactive | inactive | inactive | inactive | inactive | inactive | inactive |  | inactive | inactive | Toxic | 30% | 4.37 mg/kg |  |
| COC[C@]12CN(C)C3[C@@H]4[C@H](OC)[C@H]1[C@@]3([C@@H](OC)C[C@H]2O)[C@@H]1C[C@@]2(O)[C@H](OC(=O)c3ccccc3)[C@@H]1[C@]4(OC(=O)c1ccccc1)[C@@H](O)[C@@H]2OC | inactive | inactive | inactive | inactive | inactive | inactive | inactive | 74.7% | inactive | inactive |  |  |  |  |
| CCN1C[C@]2(COC)[C@H](O)C[C@H](OC)[C@]34C1[C@H]([C@H](OC)[C@H]23)[C@]1(O)[C@H]2[C@@H](OC(=O)c3ccccc3)[C@](O)(C[C@H]24)[C@@H](OC)[C@@H]1O | inactive | inactive | inactive | inactive | inactive | inactive | inactive | 70.8% | inactive | inactive |  |  |  |  |
| CCN1C[C@]2(COC)CC[C@H](OC)[C@]34C1[C@H]([C@H](OC)[C@H]23)[C@@]1(O)C[C@H](OC)[C@@]2(O)C[C@@H]4[C@@H]1[C@H]2OC(=O)c1ccccc1 | inactive | inactive | inactive | inactive | inactive | inactive | inactive |  | inactive | inactive |  |  |  |  |
| C=C1C[C@@]23C[C@H]4[C@@H]5[C@@]6(C)C[C@H](OC(=O)CC)C[C@@]57[C@@H]2[C@H](O)[C@@H]1[C@H](OC(=O)[C@@H](C)CC)C3[C@H]7[N+]4(C)[C@H]6O | inactive | inactive | inactive | inactive | inactive | inactive | inactive |  | inactive | inactive |  |  |  |  |
| COC[C@]12CN(C)C3[C@@H]4[C@H](OC)[C@H]1[C@@]3([C@@H](OC)C[C@H]2OC(C)=O)[C@@H]1C[C@@]2(O)[C@H](OC(=O)c3ccccc3)[C@@H]1[C@]4(O)[C@@H](OC(C)=O)[C@@H]2OC | inactive | inactive | inactive | inactive | inactive | inactive | inactive |  | inactive | inactive |  |  |  |  |
| COC[C@]12CN(C)C3[C@@H]4[C@H](OC)[C@H]1[C@@]3([C@@H](OC)C[C@H]2O)[C@]1(O)C[C@@]2(O)[C@H](OC(=O)c3ccccc3)[C@@H]1[C@]4(OC)[C@@H](O)[C@@H]2OC (stereo in doubt; 7) |  |  |  |  |  |  |  |  |  |  |  |  |  | 35% |
| CCN1C(=O)[C@]2(COC)CC[C@H](OC)[C@]34C1[C@H]([C@H](OC)[C@H]23)[C@]1(OC(C)=O)[C@H]2[C@@H](OC(=O)c3ccccc3)[C@](O)(C[C@H]24)[C@@H](OC)[C@@H]1O | inactive | inactive | inactive | inactive | inactive | inactive | inactive |  | inactive | inactive |  |  |  |  |
| COC[C@]12CN(C)C3[C@@H]4[C@H](OC)[C@H]1[C@@]3([C@@H](OC)C[C@H]2O)[C@]1(O)C[C@@]2(O)[C@H](OC(=O)c3ccccc3)[C@@H]1[C@]4(OC)[C@@H](O)[C@@H]2OC (stereo in doubt; 8) [listing 1 of 2 here] |  |  |  |  |  |  |  |  |  |  |  |  |  | 56% |
| CCN1C[C@]2(COC)[C@H](O)C[C@H](OC)[C@]34C1[C@H]([C@H](OC)[C@H]23)[C@]1(OC(C)=O)[C@H]2[C@@H](OC(=O)c3ccccc3)[C@](O)(C[C@]24O)[C@@H](OC)[C@@H]1O | inactive | inactive | inactive | inactive | inactive | inactive | inactive |  | inactive | inactive |  |  |  |  |
| CCN1C[C@]2(COC)CC[C@H](O)[C@]34C1[C@H](C[C@H]23)[C@]1(O)[C@H]2[C@@H](OC(=O)c3ccccc3)[C@H](C[C@H]24)[C@@H](OC)[C@@H]1O | inactive | inactive | inactive | inactive | inactive | inactive | inactive |  | inactive | inactive |  |  |  |  |
| CCO[C@]12[C@H]3[C@@H](OC(=O)c4ccccc4)[C@H](C[C@H]3[C@@]34C5[C@@H]1[C@H](O)[C@@H]3[C@@](COC)(CC[C@@H]4OC)CN5CC)[C@@H](OC)[C@@H]2O | inactive | inactive | inactive | inactive | inactive | inactive | inactive |  | inactive | inactive |  |  |  |  |
| CCN1C[C@]2(COC)[C@H](O)C[C@H](OC)[C@]34C1[C@H]([C@H](OC)[C@H]23)[C@@]1(OC(C)=O)C[C@H](OC)[C@@]2(O)C[C@]4(O)[C@@H]1[C@H]2OC(=O)c1ccccc1 | inactive | inactive | inactive | inactive | inactive | inactive | inactive |  | inactive | inactive |  |  |  |  |
| COC[C@]12CN(C)C3[C@@H]4[C@H](OC)[C@H]1[C@@]3([C@@H](OC)C[C@H]2O)[C@]1(O)C[C@@]2(O)[C@H](OC(=O)c3ccccc3)[C@@H]1[C@]4(OC)[C@@H](O)[C@@H]2OC (stereo in doubt; 8) [listing 2 of 2 here] | inactive | inactive | inactive | inactive | inactive | inactive | inactive |  | inactive | inactive |  |  |  |  |
